CYP2C9 activ: CYP2C9 (human) activation. activation factor at 5 µM. recombinant CYP2C9, luciferin-H conversion, luminescence; hits give high values; factor 1 = untreated enzyme, 0 = blocked. P11712. AID 1024. actives 1.4% (n = 96,000);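 active = activation factor of 2 or more for CYP2C9 at a 5 µM dose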;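 note: 0 = sulfaphenazole-blocked wells and 1 = vehicle-only wells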
Target sequence (P11712 whole entry, looked up): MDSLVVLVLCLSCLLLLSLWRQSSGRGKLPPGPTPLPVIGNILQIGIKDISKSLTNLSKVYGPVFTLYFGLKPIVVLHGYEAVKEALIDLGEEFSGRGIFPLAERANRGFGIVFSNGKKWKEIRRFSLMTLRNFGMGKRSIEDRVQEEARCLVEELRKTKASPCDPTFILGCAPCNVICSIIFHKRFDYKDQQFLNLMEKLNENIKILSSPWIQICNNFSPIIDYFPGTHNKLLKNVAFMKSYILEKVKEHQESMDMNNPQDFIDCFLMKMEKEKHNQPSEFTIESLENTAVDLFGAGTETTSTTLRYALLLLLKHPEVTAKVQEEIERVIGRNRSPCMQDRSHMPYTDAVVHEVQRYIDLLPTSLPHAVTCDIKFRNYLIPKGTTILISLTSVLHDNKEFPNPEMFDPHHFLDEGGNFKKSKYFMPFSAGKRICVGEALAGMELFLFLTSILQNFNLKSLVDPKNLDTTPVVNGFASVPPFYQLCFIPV
CYP2C9 inh: human CYP2C9 inhibition | P11712 | CYP2C9 Supersomes, luciferin-H conversion, luminescence | inhibition, % at 5 µM | actives 20% (n = 96,000) | AID 777;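 active = blocking of liver enzyme CYP2C9 beyond about 50% at 5 µM, limit read from the data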
CYP2C19 act: cytochrome P450 2C19 (human) activation | recombinant CYP2C19, luciferin-H EGE luminescence; hits give high values; 0 = fully inhibited enzyme, 1 = untreated enzyme | 96,000 tested, under 10 active | P33261 | AID 1025 | activation factor at 5 µM;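 active = activation factor of at least 2 at 5 µM in the primary screen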;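 note: 0 = wells with 2.5 mM tranylcypromine and 1 = vehicle-only wells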
Ecoli WT expand: growth inhibitors of E. coli BW25113 wild type | actives 0.15% (n = 98,000) | OD600 absorbance | growth inhibition, % at 100 µM;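 active = growth inhibition above about 50% at one test dose, limit read from the data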;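 note: growth measured after 20 h incubation at 37 °C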
Ecoli tolC: E. coli tolC mutant growth inhibition; E. coli BW25113 tolC mutant growth, OD615; growth inhibition, % at 10 µM (by protocol); actives 2.2% (n = 65,000);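 active = growth inhibition at or above a cutoff equal to the mean over every tested compound plus 3 SD, cut at about 60% in these data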;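 note: growth measured after 20 h incubation at 37 °C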
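Test system: tolC-deleted E. coli BW25113 | Medium: LB with kanamycin 50 µg/mL | Compound dosing: Single concentration, 10 µM final per compound | Schedule: 37 °C, 20 h exposure | Measured by: OD at 615 nm | Evaluation: Percent growth inhibition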
CYP2C19 inh: inhibitors of human CYP2C19; CYP2C19 Supersomes, luciferin-H EGE luminescence, 30 min; actives 21% (n = 96,000); inhibition, % at 5 µM;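 active = CYP2C19 inhibition above a set limit at 5 µM in the primary screen, cut at about 50% in these data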;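 note: plate controls were negative control wells for no effect and 2.5 mM tranylcypromine positive control for full effect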
Starred values were filed as active, the others as inactive. Only some compounds are listed: those with a hit (about 29% of all), similar ones and a draw of the others.

What do the screens show for `Clc1ccc(Cn2c(-c3cccnc3Cl)nc3ccccc32)cc1`?
CYP2C9 activ: 0.4; CYP2C9 inh: 65*; CYP2C19 act: 0.2; Ecoli WT expand: 0; CYP2C19 inh: 82*

Results for Cc1nc2ccccc2c(=O)n1NCc1cccs1 ?
CYP2C9 activ: 0.8; CYP2C9 inh: 21; CYP2C19 act: 0.3; Ecoli WT expand: 4; Ecoli tolC: -8; CYP2C19 inh: 75*

Results for CNC(=O)c1ccc(N(Cc2ccccc2C)S(C)(=O)=O)cc1 ?
CYP2C9 activ: 0.6; CYP2C9 inh: 43; CYP2C19 act: 0.4; Ecoli WT expand: -3; Ecoli tolC: -3; CYP2C19 inh: 57*

Results for CCC(NC(=O)C1(C)CC1(Br)Br)c1ccc(C)cc1 (stereo not drawn) ?
CYP2C9 activ: 0.8; CYP2C9 inh: 16; CYP2C19 act: 0.6; Ecoli WT expand: 2; CYP2C19 inh: 40

Results for CCCCSc1nc(NCc2ccco2)c2c3c(sc2n1)COC(C)(C)C3 ?
CYP2C9 activ: 0.5; CYP2C9 inh: 46; CYP2C19 act: 0.9; Ecoli WT expand: -10; CYP2C19 inh: 11

What do the screens show for `CCCC1CCc2c(c3ccccc3[nH]c2=O)O1` (stereo not drawn)?
CYP2C9 activ: 0.8; CYP2C9 inh: 25; CYP2C19 act: 0.6; Ecoli WT expand: -8; CYP2C19 inh: 42

How did Cc1noc(C)c1C(=O)Nc1ccc(F)cc1F do in these assays?
CYP2C9 activ: 1.1; CYP2C9 inh: -6; CYP2C19 act: 1; Ecoli WT expand: 7; CYP2C19 inh: 3

What do the screens show for `N#Cc1c(NC(=O)c2ccccc2)sc2c1CCC2`?
CYP2C9 activ: 0.9; CYP2C9 inh: 5; CYP2C19 act: 0.9; Ecoli WT expand: -17; CYP2C19 inh: 8

How did CNC(=O)CN(c1ccc2c(c1)OCCO2)S(C)(=O)=O do in these assays?
CYP2C9 activ: 1.3; CYP2C9 inh: -33; CYP2C19 act: 1.1; Ecoli WT expand: 5; CYP2C19 inh: -6

Results for CCn1c(=O)cc(N2CCC3(CC2)OCCO3)[nH]c1=O ?
CYP2C9 activ: 1.1; CYP2C9 inh: -8; CYP2C19 act: 1.1; Ecoli WT expand: -2; Ecoli tolC: -17; CYP2C19 inh: -9

What do the screens show for `O=S(=O)(c1ccc(-c2csc(=Nc3ccccc3)n2CCCN2CCOCC2)cc1)N1CCOCC1`?
CYP2C9 activ: 0.6; CYP2C9 inh: 36; CYP2C19 act: 0.4; Ecoli WT expand: -3; CYP2C19 inh: 56*

How did Cn1nc(C(F)(F)F)c(/C=N/OC(=O)c2ccccc2)c1Cl do in these assays?
CYP2C9 activ: 0.7; CYP2C9 inh: 29; CYP2C19 act: 1; Ecoli WT expand: 1; CYP2C19 inh: -3

Results for O=C1c2oc3ccc(Cl)cc3c(=O)c2C(c2ccccn2)N1CCCN1CCOCC1 (stereo not drawn) ?
CYP2C9 activ: 0.9; CYP2C9 inh: 9; CYP2C19 act: 1; Ecoli tolC: -1; CYP2C19 inh: 4

Results for CCCCOC(=O)c1ccc(NC(=O)c2cc(Cl)ccc2OC)cc1 ?
CYP2C9 activ: 2.5*; CYP2C9 inh: -148; CYP2C19 act: 0.8; Ecoli WT expand: -5; CYP2C19 inh: 23

How did O=C(CCn1nc(-c2ccc(Cl)cc2)ccc1=O)N1CCN(c2ccccn2)CC1 do in these assays?
CYP2C9 activ: 0.6; CYP2C9 inh: 36; CYP2C19 act: 0.7; Ecoli WT expand: 6; Ecoli tolC: 15; CYP2C19 inh: 32

How did COCCNS(=O)(=O)c1cccc2cccnc12 do in these assays?
CYP2C9 activ: 1.6; CYP2C9 inh: -56; CYP2C19 act: 0.9; Ecoli WT expand: 0; Ecoli tolC: -8; CYP2C19 inh: 9

What do the screens show for `COc1ccc(-c2cc(C(F)F)n3ncc(C(=O)N4CCN5CCCC5C4)c3n2)cc1` (stereo not drawn)?
CYP2C9 activ: 0.7; CYP2C9 inh: 35; CYP2C19 act: 0.7; Ecoli WT expand: 11; Ecoli tolC: -2; CYP2C19 inh: 32

What do the screens show for `CCOC(=O)C(CC)n1cnc2c(nnn2-c2ccc(C)cc2)c1=O` (stereo not drawn)?
CYP2C9 activ: 0.5; CYP2C9 inh: 50*; CYP2C19 act: 0.8; Ecoli WT expand: 5; Ecoli tolC: 4; CYP2C19 inh: 17

How did COc1cccc(C(c2nnnn2Cc2ccc(F)cc2)N2CCC(C(N)=O)CC2)c1OC (stereo not drawn) do in these assays?
CYP2C9 activ: 0.9; CYP2C9 inh: 11; CYP2C19 act: 0.8; Ecoli WT expand: 4; Ecoli tolC: -19; CYP2C19 inh: 21

How did O=C(CCCSc1nc2ccccc2[nH]1)N1CCN(c2ccc([N+](=O)[O-])cc2)CC1 do in these assays?
CYP2C9 activ: 1.7; CYP2C9 inh: -70; CYP2C19 act: 0.7; Ecoli WT expand: -11; CYP2C19 inh: 33

How did CCCC(=Nc1ccccc1)C1=C(O)C(C(=O)OC)C(C)(C)CC1=O (stereo not drawn) do in these assays?
CYP2C9 activ: 0.5; CYP2C9 inh: 45; CYP2C19 act: 0.3; Ecoli WT expand: 6; Ecoli tolC: -5; CYP2C19 inh: 69*

Results for CCOC(=O)c1[nH]c2c(c1C)C(=O)CC(c1ccc(OC)c(OC)c1)C2 (stereo not drawn) ?
CYP2C9 activ: 0.2; CYP2C9 inh: 81*; CYP2C19 act: 0.8; Ecoli WT expand: -10; Ecoli tolC: -9; CYP2C19 inh: 22

Results for CC(=O)OCCCN1c2ccccc2Nc2nnc(-c3ccccc3)cc21 ?
CYP2C19 act: 0.4; Ecoli WT expand: 0; CYP2C19 inh: 61*

What do the screens show for `CC(C)Cc1ccc(S(=O)(=O)N2CCCC2)cc1`?
CYP2C9 activ: 0.2; CYP2C9 inh: 78*; CYP2C19 act: 0.1; Ecoli WT expand: 13; CYP2C19 inh: 91*

How did CCOC(=O)C1=C(C)NC(=O)NC1c1c(O)ccc2ccccc12 (stereo not drawn) do in these assays?
CYP2C9 activ: 1; CYP2C9 inh: -5; CYP2C19 act: 0.1; Ecoli WT expand: 2; Ecoli tolC: 5; CYP2C19 inh: 86*

What do the screens show for `Cc1ccc(NCCC(=O)c2ccc(Cl)cc2)cc1`?
CYP2C9 activ: 0.7; CYP2C9 inh: 28; CYP2C19 act: 0.2; Ecoli WT expand: -6; CYP2C19 inh: 83*

Results for O=C(N1CCN(c2ccc(F)cc2)CC1)C12CC3CC(CC(C3)C1)C2 ?
CYP2C9 activ: 0.5; CYP2C9 inh: 48; CYP2C19 act: 0.7; Ecoli WT expand: 4; Ecoli tolC: 3; CYP2C19 inh: 26

How did CC(=O)Oc1ccc2ccccc2c1C(NC(=O)Cc1ccccc1)c1ccccc1Cl (stereo not drawn) do in these assays?
CYP2C9 activ: 0.5; CYP2C9 inh: 48; CYP2C19 act: 0.4; Ecoli WT expand: -9; CYP2C19 inh: 63*

Results for CCCCNc1nc(-c2ccccc2)c(C(=O)OCC)cc1C#N ?
CYP2C9 activ: 0.4; CYP2C9 inh: 56*; CYP2C19 act: 0.7; Ecoli WT expand: 2; CYP2C19 inh: 31

What do the screens show for `Oc1ccc(C2N=C(c3ccccc3)NC(c3ccccc3)=N2)cc1`?
CYP2C9 activ: 0.8; CYP2C9 inh: 20; CYP2C19 act: 0.8; Ecoli WT expand: -13; CYP2C19 inh: 15

Compound activity (PubChem BioAssay)
